Data reported in ChEMBL document CHEMBL1121967 (J Med Chem, 1982).
“And” between values parts separate entries of the source, which are not always exact repeats. Equal entries are not always repeated. The source made the active and inactive calls. No cut-off for these calls is given here. Residues, ends and D or L forms follow the SMILES beside them.

Tests used:
Format in all cases: functional
Cavia porcellus [1] = organism: Cavia porcellus; experiment: Negative log of the concentration producing 50% of the maximum effect was measured in guinea pig ileum as pA2-pA10
Cavia porcellus [2] = organism: Cavia porcellus; experiment: Negative log of the concentration producing 50% of the maximum effect was measured in guinea pig ileum; settings: for Kb: Cavia porcellus, Ileum, read-out: pA2 (converted)
How it was run: (§1)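 Isolated helical strips of rabbit mesenteric vein, longitudinal strips of guinea pig ileum, or helical strips of guinea pig trachea, held in 10-mL baths of Krebs' solution at 37 °C gassed with 95% O2/5% CO2. Isometric tension recorded. Cumulative agonist concentrations 10⁻¹⁰ to 10⁻⁵ M. pD2 is -log concentration giving 50% of the compound's own maximum. Intrinsic activity is a fraction of SP's, and affinity is relative to SP. Values come from 10-12 determinations.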

Cavia porcellus [3] = organism: Cavia porcellus; experiment: Concentration producing 50% of the maximum effect was tested in guinea pig ileum; inactive; how it was run: as §1
Cavia porcellus [4] = organism: Cavia porcellus; experiment: Concentration producing 50% of the maximum effect was tested in guinea pig trachea; inactive; how it was run: as §1
Oryctolagus cuniculus [5] = organism: Oryctolagus cuniculus; experiment: The intrinsic activity was measured in Rabbit mesenteric vein; settings: for Kb: read-out: pA2 (converted); how it was run: as §1
Oryctolagus cuniculus [6] = organism: Oryctolagus cuniculus; experiment: Negative log of the concentration producing 50% of the maximum effect was measured in Rabbit mesenteric vein; how it was run: as §1
Oryctolagus cuniculus [7] = organism: Oryctolagus cuniculus; experiment: Relative affinity was determined with substance P(SP) in Rabbit mesenteric vein; how it was run: as §1
Cavia porcellus [8] = organism: Cavia porcellus; experiment: Relative affinity was determined with substance P(SP) in guinea pig ileum; how it was run: as §1
Cavia porcellus [9] = organism: Cavia porcellus; experiment: Relative affinity was determined with substance P(SP) in guinea pig trachea; how it was run: as §1
Cavia porcellus [10] = organism: Cavia porcellus; experiment: Concentration producing 50% of the maximum effect was tested in guinea pig ileum; settings: read-out: ED50 (the source's name); how it was run: as §1
Cavia porcellus [11] = organism: Cavia porcellus; experiment: The intrinsic activity was measured in guinea pig ileum; how it was run: as §1
Cavia porcellus [12] = organism: Cavia porcellus; experiment: The intrinsic activity was measured in guinea pig trachea; how it was run: as §1
Cavia porcellus [13] = organism: Cavia porcellus; experiment: Negative log of the concentration producing 50% of the maximum effect was measured in guinea pig trachea; how it was run: as §1
Oryctolagus cuniculus [14] = organism: Oryctolagus cuniculus; experiment: Concentration producing 50% of the maximum effect was tested in Rabbit mesenteric vein; how it was run: as §1
Cavia porcellus [15] = organism: Cavia porcellus; experiment: Concentration producing 50% of the maximum effect was tested in guinea pig trachea; settings: read-out: ED50 (the source's name); how it was run: as §1
Oryctolagus cuniculus [16] = organism: Oryctolagus cuniculus; experiment: Negative log of the concentration producing 50% of the maximum effect was measured in Rabbit mesenteric vein as pA2-pA10

EC50 (Cavia porcellus [10]) [nM]	EC50 (Cavia porcellus [15]) [nM]	Compound	pA2 minus pA10 difference (Cavia porcellus [1])	RA (Oryctolagus cuniculus [7])	RA (Cavia porcellus [8])	RA (Cavia porcellus [9])	Intrinsic actvity (Cavia porcellus [11])	pD2 (Cavia porcellus [2])	pD2 (Cavia porcellus [13])	ED50 (Oryctolagus cuniculus [14]) [nM]	pD2 (Oryctolagus cuniculus [6])	also measured
		CSCC[C@H](NC(=O)[C@H](CC(C)C)NC(=O)[C@H](Cc1c[nH]c2ccccc12)NC(=O)[C@H](Cc1ccccc1)NC(=O)[C@H](Cc1ccccc1)NC(=O)[C@H](CCC(N)=O)NC(=O)[C@H](CCC(N)=O)NC(=O)[C@@H]1CCCN1C(=O)[C@H](CCCCN)NC(=O)[C@@H]1CCCN1C(=O)[C@@H](N)CCCN=C(N)N)C(N)=O	0.45									Kb (Cavia porcellus [2]): 21.4 µM
		CSCC[C@H](NC(=O)[C@H](CC(C)C)NC(=O)[C@H](Cc1c[nH]c2ccccc12)NC(=O)[C@H](Cc1ccccc1)NC(=O)[C@H](Cc1c[nH]c2ccccc12)NC(=O)[C@H](CCC(N)=O)NC(=O)[C@H](CCC(N)=O)NC(=O)[C@@H]1CCCN1)C(N)=O (H-PQQWFWLM-NH2)	1 and 1.01	<0.1								ED50 (Cavia porcellus [3]): inactive; ED50 (Cavia porcellus [4]): inactive; pA2 (Cavia porcellus [2]): 5.65 and 5.96; Kb (Oryctolagus cuniculus [5]): 2.24 µM; pA2-pA10 (Oryctolagus cuniculus [6]): 1
1.2	34	CSCC[C@H](NC(=O)[C@H](CC(C)C)NC(=O)CNC(=O)[C@H](Cc1ccccc1)NC(=O)[C@H](Cc1ccccc1)NC(=O)[C@@H](N)CCC(N)=O)C(N)=O (H-QFFGLM-NH2)		33	146	507	1	8.91	7.46	80	7.1	Intrinsic actvity (Cavia porcellus [12]): 1.25; Activity (Oryctolagus cuniculus [5]): 1
		CSCC[C@H](NC(=O)[C@H](Cc1c[nH]c2ccccc12)NC(=O)CNC(=O)[C@H](Cc1ccccc1)NC(=O)[C@H](Cc1ccccc1)NC(=O)[C@@H](N)CCCN=C(N)N)C(N)=O (H-RFFGWM-NH2)	0.82	<0.1								ED50 (Cavia porcellus [3]): inactive; ED50 (Cavia porcellus [4]): inactive; Kb (Cavia porcellus [2]): 9.77 µM; Activity (Oryctolagus cuniculus [16]): 0.69; Kb (Oryctolagus cuniculus [5]): 11 µM
1300	860	CSCC[C@H](NC(=O)[C@H](CC(C)C)NC(=O)[C@H](Cc1c[nH]c2ccccc12)NC(=O)[C@H](Cc1ccccc1)NC(=O)[C@H](Cc1ccccc1)NC(=O)[C@@H](N)CCCN=C(N)N)C(N)=O (H-RFFWLM-NH2)		2.7	0.1	20.3		5.88	6.06	970	6	
360	4200	CSCC[C@H](NC(=O)[C@H](CC(C)C)NC(=O)CNC(=O)[C@H](Cc1c[nH]c2ccccc12)NC(=O)[C@H](Cc1ccccc1)NC(=O)[C@@H](N)CCCN=C(N)N)C(N)=O (H-RFWGLM-NH2)			0.5	4.2	0.9	6.44	5.38			Activity (Cavia porcellus [12]): 0.5
250	6600	CSCC[C@H](NC(=O)[C@H](CC(C)C)NC(=O)CNC(=O)[C@H](Cc1ccccc1)NC(=O)[C@H](Cc1c[nH]c2ccccc12)NC(=O)[C@@H](N)CCCN=C(N)N)C(N)=O (H-RWFGLM-NH2)		0.9	0.7	2.8	0.9	6.6	5.18	2700	5.56	
